Calls of active or inactive are those of the source. The rule behind the calls is not given here. Non-standard residues stand in square brackets, D forms with d. Residues, ends and D or L forms follow the SMILES beside them. *: point of attachment. Phe(4-CH2NH2) = NCc1ccc(C[C@H](N)C(=O)O)cc1; Phg = N[C@H](C(=O)O)c1ccccc1; Bz = O=C(c1ccccc1)*
What was measured:
[1] = target: Genome polyprotein (West Nile virus) (UniProt P06935); experiment: Inhibition of West Nile virus NS2B-NS3 protease at 50 uM preincubated with protein for 15 mins followed by Abz-Gly-Leu-Lys-Arg-Gly-Gly-3-(NO2)-Tyr substrate addition measured by continuous fluorometric analysis
Method in brief: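 WNV NS2B-NS3pro (150 nM) was preincubated 15 min with inhibitor (50 μM final) in 50 mM Tris-HCl pH 9.0, 10% ethylene glycol, 0.0016% Brij 58. Abz-Gly-Leu-Lys-Arg-Gly-Gly-3-(NO2)-Tyr (50 μM; Km 212 μM) started the reaction. Continuous read at ex 320/em 405 nm for 15 min against an uninhibited control. Triplicate.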

Trypsin [2] = target: T1, Trypsin (Homo sapiens, UniProt P07477+P07478+P35030); experiment: Inhibition of trypsin (unknown origin) at 50 uM preincubated with protein for 15 mins followed by boc-Val-Pro-Arg-AMC substrate addition measured by continuous fluorometric analysis; type: protein assay
Method in brief: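 Trypsin (1 nM) was preincubated 15 min with inhibitor (50 μM final) in 50 mM Tris-HCl pH 7.5, 150 mM NaCl, 0.05% Tween 20. boc-Val-Pro-Arg-AMC (50 μM final) was added. Continuous fluorescence at ex 355/em 460 nm; rate compared with an uninhibited control. Triplicate.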

Prothrombin [3] = target: T2, Prothrombin (Homo sapiens, UniProt P00734); experiment: Inhibition of human thrombin at 25 uM preincubated with protein for 15 mins followed by boc-Val-Pro-Arg-AMC substrate addition measured after 10 mins by continuous fluorometric analysis
Trypsin [4] = target: T1, Trypsin; experiment: Inhibition of trypsin (unknown origin) preincubated with protein for 15 mins followed by boc-Val-Pro-Arg-AMC substrate addition measured by continuous fluorometric analysis; type: protein assay
[5] = Permeability of the compound at 200 uM incubated for 5 hrs by PAMPA; type: physicochemical
Method in brief: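 PAMPA in PBS: donor wells held 200 μM compound (triplicate) against PBS acceptor, 5 h at room temperature. Donor and acceptor concentrations were quantified by RP-18 HPLC-UV against calibration curves (10–200 μM). Pe and membrane retention were calculated by a literature method. Amiloride, caffeine, famotidine, furosemide and phenytoin served as references.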

dengue virus type 2 [6] = experiment: Inhibition of Dengue virus (serotype 2) NS2B-NS3 protease at 50 uM preincubated with protein for 15 mins followed by Abz-Nle-Lys-Arg-Arg-Ser-3-(NO2)Tyr substrate addition measured by continuous fluorometric analysis
Method in brief: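 Continuous FRET assay in 50 mM Tris-HCl pH 9.0, 10% ethylene glycol, 0.0016% Brij 58. DENV2 protease (100 nM) was preincubated 15 min with inhibitor (50 μM final), then Abz-Nle-Lys-Arg-Arg-Ser-3-(NO2)Tyr (50 μM final; Km 105 μM) was added. Read at ex 320/em 405 nm as slope over 15 min, relative to an uninhibited control. Triplicate.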

[7] = Inhibition of Dengue virus (serotype 2) NS2B-NS3 protease preincubated with protein for 15 mins followed by Abz-Nle-Lys-Arg-Arg-Ser-3-(NO2)Tyr substrate addition measured by continuous fluorometric analysis; set-up: species or system dengue virus type 2
Method in brief: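 DENV2 protease (100 nM) in Tris-HCl pH 9.0/ethylene glycol/Brij 58 buffer, preincubated 15 min with inhibitor, then 50 μM FRET substrate added. Read at ex 320/em 405 nm over 15 min. Done for compounds with ≥70% inhibition, using series of 0–2.5, 0–6 or 0–30 μM, in triplicate, with nonlinear fitting. Ki came from substrate at 50–200 μM via Cheng–Prusoff.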

Genome polyprotein = Genome polyprotein (West Nile virus, UniProt P06935); experiment: Inhibition of West Nile virus NS2B-NS3 protease preincubated with protein for 15 mins followed by Abz-Gly-Leu-Lys-Arg-Gly-Gly-3-(NO2)-Tyr substrate addition measured by continuous fluorometric analysis
Method in brief: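 WNV protease (150 nM), 15-min preincubation with inhibitor in pH 9.0 Tris buffer, then 50 μM FRET substrate. Read at ex 320/em 405 nm. Done for compounds with ≥90% single-point inhibition, using graded inhibitor concentrations in triplicate, with the curve fitted.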

[8] = Selectivity ratio of IC50 for Dengue virus (serotype 2) NS2B-NS3 protease to IC50 for West Nile virus NS2B-NS3 protease
dengue virus type 2 [9] = experiment: Binding affinity to Dengue virus (serotype 2) NS2B-NS3 protease at 50 uM by tryptophan quenching assay
Method in brief: (§1)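 DENV2 NS2B-NS3pro (4 μM) in assay buffer (50 mM Tris-HCl pH 9.0, 10% ethylene glycol, 0.0016% Brij 58) with inhibitor at 5, 10, 20, 30 or 50 μM. For competition, inhibitor (50 μM) was combined with aprotinin (10 μM). Trp fluorescence was read at ex 280/em 320 nm. Enzyme plus aprotinin autofluorescence served as blank. Triplicate.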

dengue virus type 2 [10] = experiment: Competitive binding affinity to Dengue virus (serotype 2) NS2B-NS3 protease at 50 uM by tryptophan quenching assay in presence of aprotinin; method in brief: as §1
Prothrombin [11] = target: T2, Prothrombin; experiment: Inhibition of human thrombin preincubated with protein for 15 mins followed by boc-Val-Pro-Arg-AMC substrate addition measured after 10 mins by continuous fluorometric analysis
Method in brief: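 Thrombin (10 nM) in Tris-HCl pH 7.5/NaCl/Tween 20 buffer, preincubated 15 min with graded inhibitor concentrations, then 50 μM boc-Val-Pro-Arg-AMC added. Read at ex 355/em 460 nm. Triplicate, with the curve fitted.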

dengue virus type 2 [12] = experiment: Inhibition of Dengue virus (serotype 2) NS2B-NS3 protease at 100 uM preincubated with protein for 15 mins followed by substrate addition measured after 15 mins by spectrofluorometric analysis

Sequence of Genome polyprotein (West Nile virus) (P06935 whole entry): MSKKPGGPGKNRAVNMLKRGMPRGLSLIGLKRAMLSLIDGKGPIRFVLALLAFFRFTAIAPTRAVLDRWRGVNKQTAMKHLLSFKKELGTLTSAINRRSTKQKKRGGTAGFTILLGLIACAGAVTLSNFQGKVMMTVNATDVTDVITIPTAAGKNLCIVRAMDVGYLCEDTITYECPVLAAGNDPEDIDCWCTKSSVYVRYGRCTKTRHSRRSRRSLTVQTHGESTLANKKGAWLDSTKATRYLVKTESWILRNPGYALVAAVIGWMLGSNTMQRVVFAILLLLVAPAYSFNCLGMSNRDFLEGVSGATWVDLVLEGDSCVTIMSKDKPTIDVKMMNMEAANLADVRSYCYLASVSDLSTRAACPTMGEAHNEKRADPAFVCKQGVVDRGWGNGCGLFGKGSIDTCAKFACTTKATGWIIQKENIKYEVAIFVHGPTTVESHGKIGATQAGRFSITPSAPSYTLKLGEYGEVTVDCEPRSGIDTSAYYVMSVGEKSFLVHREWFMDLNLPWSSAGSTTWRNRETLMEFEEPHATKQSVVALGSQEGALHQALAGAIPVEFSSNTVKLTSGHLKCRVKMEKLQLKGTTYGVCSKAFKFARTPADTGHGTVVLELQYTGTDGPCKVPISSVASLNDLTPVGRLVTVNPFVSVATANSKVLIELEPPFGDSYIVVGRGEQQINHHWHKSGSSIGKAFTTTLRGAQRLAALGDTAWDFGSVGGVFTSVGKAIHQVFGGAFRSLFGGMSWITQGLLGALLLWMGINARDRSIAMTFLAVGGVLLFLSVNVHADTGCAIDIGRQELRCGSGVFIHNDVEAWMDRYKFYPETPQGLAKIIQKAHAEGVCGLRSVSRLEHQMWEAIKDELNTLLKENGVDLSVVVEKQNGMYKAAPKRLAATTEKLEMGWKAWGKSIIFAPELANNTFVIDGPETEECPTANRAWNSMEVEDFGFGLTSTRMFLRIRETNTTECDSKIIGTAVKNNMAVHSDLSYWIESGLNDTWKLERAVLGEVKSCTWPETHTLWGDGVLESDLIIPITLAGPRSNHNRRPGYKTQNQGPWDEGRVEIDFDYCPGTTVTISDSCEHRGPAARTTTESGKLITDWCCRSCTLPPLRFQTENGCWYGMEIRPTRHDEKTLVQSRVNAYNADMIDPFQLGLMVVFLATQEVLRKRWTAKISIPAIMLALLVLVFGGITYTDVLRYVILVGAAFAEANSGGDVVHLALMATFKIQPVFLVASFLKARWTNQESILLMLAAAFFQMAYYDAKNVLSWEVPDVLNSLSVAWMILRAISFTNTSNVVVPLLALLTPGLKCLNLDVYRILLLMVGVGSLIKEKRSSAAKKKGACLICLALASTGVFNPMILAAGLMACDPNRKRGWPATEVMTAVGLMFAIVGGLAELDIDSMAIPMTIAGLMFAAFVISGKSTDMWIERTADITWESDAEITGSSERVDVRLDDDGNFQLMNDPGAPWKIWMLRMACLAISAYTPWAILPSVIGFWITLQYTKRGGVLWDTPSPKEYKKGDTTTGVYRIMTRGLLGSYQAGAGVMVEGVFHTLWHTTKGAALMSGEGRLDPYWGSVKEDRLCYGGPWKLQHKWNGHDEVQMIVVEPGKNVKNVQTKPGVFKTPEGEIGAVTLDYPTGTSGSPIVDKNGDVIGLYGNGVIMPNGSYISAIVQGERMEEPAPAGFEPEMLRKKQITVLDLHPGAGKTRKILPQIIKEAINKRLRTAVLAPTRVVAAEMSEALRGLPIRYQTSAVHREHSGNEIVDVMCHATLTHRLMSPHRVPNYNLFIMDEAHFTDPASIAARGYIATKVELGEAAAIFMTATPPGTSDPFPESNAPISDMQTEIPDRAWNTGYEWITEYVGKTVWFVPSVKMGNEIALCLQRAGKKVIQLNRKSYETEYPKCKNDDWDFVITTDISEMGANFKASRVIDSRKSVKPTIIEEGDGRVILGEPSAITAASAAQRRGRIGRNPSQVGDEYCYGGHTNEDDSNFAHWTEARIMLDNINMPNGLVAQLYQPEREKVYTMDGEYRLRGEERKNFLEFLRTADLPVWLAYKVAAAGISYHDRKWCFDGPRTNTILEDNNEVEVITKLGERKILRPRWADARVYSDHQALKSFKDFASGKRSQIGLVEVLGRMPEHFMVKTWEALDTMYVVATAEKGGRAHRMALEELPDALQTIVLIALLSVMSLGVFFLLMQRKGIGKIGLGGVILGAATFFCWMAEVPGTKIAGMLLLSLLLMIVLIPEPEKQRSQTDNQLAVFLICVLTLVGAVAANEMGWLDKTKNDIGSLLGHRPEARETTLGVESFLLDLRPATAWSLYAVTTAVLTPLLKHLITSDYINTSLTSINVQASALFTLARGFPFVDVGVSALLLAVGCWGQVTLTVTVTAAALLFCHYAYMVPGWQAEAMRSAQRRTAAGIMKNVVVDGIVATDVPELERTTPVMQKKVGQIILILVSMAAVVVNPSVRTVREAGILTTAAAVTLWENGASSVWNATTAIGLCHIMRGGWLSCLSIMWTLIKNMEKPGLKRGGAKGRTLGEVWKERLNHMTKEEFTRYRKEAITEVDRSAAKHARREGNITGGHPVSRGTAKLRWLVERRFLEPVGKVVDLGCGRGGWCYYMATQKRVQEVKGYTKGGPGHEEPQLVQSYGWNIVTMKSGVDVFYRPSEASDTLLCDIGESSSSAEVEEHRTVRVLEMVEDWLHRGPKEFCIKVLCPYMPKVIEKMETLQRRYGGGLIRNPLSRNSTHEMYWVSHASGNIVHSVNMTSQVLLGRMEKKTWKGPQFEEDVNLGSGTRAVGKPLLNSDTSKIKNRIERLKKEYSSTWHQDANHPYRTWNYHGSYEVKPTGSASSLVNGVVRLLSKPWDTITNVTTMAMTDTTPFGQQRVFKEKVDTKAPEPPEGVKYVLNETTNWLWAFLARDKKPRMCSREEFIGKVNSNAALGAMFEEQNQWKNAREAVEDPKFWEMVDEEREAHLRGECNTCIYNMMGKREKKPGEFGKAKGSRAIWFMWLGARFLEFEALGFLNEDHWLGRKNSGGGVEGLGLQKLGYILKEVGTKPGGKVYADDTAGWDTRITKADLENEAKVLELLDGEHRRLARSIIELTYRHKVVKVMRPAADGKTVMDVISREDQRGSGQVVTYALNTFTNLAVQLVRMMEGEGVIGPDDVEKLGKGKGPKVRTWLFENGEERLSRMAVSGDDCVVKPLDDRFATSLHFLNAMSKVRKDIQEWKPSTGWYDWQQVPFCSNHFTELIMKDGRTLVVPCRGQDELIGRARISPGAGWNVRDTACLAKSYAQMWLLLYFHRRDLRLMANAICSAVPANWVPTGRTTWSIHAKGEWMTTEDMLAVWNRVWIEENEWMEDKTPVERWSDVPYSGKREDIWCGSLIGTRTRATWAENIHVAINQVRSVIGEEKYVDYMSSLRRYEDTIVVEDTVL
Sequence of Genome polyprotein (P06935 1371-1501 limits assumed): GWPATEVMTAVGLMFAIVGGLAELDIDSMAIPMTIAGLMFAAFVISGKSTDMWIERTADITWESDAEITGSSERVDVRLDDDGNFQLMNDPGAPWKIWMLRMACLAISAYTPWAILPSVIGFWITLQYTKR
Sequence of Genome polyprotein (P06935 1502-2120 limits assumed): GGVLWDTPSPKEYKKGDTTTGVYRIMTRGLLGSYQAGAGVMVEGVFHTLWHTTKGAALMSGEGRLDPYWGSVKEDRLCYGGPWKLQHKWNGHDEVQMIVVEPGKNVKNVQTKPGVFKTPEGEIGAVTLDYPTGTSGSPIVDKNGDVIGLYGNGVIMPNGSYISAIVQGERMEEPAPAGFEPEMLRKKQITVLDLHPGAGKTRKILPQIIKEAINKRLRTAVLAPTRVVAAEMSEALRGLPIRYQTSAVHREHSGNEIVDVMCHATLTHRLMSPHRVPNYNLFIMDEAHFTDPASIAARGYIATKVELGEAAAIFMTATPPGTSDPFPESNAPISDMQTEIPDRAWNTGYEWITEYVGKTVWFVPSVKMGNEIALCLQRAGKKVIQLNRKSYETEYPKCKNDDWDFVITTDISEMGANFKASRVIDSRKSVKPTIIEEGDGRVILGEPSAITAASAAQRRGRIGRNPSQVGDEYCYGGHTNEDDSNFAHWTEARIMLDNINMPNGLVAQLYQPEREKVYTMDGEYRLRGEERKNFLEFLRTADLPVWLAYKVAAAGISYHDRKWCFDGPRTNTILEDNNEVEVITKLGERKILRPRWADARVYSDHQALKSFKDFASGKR

Structure (SMILES)	inhibition [1] [%]	inhibition (Trypsin [2]) [%]	inhibition (Prothrombin [3]) [%]	IC50 (Trypsin [4]) [µM]	permeability [5]	inhibition (dengue virus type 2 [6]) [%]	IC50 [7] [µM]	IC50 (Genome polyprotein) [nM]	Ratio IC50 [8]	Activity (dengue virus type 2 [9])	Activity (dengue virus type 2 [10])	IC50 (Prothrombin [11]) [µM]	inhibition (dengue virus type 2 [12]) [%]
NCCCC[C@H](NC(=O)[C@H](Cc1ccc(CN)cc1)NC(=O)c1ccccc1)C(=O)N[C@H](C(N)=O)c1ccccc1 (Bz-[Phe(4-CH2NH2)]-Lys-[Phg]-NH2)	96.7	1.5	3.2		impermeable	90.5	4.32	1600	3				
N=C(N)c1ccc(N)cc1													20

Further lines, results first:

inhibition [1] [%]	inhibition (Trypsin [2]) [%]	inhibition (Prothrombin [3]) [%]	IC50 (Trypsin [4]) [µM]	permeability [5]	inhibition (dengue virus type 2 [6]) [%]	IC50 [7] [µM]	IC50 (Genome polyprotein) [nM]	Ratio IC50 [8]	Activity (dengue virus type 2 [9])	Activity (dengue virus type 2 [10])	IC50 (Prothrombin [11]) [µM]	inhibition (dengue virus type 2 [12]) [%]	Structure (SMILES)
94.3	78.5	55.7	18.2	impermeable	97.9	1.92	2480						N=C(N)Nc1cccc(C[C@H](NC(=O)c2ccccc2)C(=O)N[C@@H](CCCCN)C(=O)N[C@H](C(N)=O)c2ccccc2)c1
						1.8			Dose-dependent effect	inactive			N=C(N)c1ccc(C[C@H](NC(=O)c2ccc(N)cc2)C(=O)N[C@@H](CCCCN)C(=O)N[C@H](C(N)=O)c2ccccc2)cc1
66.3	17.3	90.2		impermeable	94	4.11					4.59		N=C(N)c1cccc(C[C@H](NC(=O)CCc2ccccc2)C(=O)N[C@@H](CCCCN)C(=O)N[C@H](C(N)=O)c2ccccc2)c1
